Data published in ChEMBL document CHEMBL4342473, “Lead Optimization of Benzoxazolone Carboxamides as Orally Bioavailable and CNS Penetrant Acid Ceramidase Inhibitors” (J Med Chem, 2020).
Calls of active or inactive are those of the source. The calls are words filed in the database; no cut-off is given here.

How the values were obtained:
[1] = biological target: T1, Sphingomyelin phosphodiesterase (Homo sapiens) (UniProt P17405); assay: Inhibition of human full length ASM at 1 to 10 uM using HMU-PC as fluorogenic substrate incubated for 45 mins by fluorescence based assay
T1 sequence (whole entry): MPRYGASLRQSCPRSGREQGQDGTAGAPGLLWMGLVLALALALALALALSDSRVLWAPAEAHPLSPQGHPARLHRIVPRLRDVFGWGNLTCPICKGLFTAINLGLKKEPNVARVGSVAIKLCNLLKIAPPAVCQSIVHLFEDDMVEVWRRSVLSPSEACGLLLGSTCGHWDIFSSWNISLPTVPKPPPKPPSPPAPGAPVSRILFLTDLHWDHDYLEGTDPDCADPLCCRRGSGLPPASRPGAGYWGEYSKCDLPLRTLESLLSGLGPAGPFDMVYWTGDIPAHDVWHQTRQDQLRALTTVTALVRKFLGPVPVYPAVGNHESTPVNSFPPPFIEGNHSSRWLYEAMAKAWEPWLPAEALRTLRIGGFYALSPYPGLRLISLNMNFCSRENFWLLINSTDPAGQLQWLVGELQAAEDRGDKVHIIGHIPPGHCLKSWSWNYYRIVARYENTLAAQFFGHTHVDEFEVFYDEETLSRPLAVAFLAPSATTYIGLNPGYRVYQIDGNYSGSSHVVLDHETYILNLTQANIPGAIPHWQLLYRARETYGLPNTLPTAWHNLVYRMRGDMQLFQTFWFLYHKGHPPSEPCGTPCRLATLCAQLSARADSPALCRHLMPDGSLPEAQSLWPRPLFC

[2] = biological target: T2, Monoglyceride lipase (Homo sapiens) (UniProt Q99685); assay: Inhibition of recombinant human MAGL at 1 to 10 uM using 4-nitrophenylacetate as substrate preincubated for 5 mins followed by substrate addition and measured after 10 mins by colorimetric method
T2 sequence (whole entry): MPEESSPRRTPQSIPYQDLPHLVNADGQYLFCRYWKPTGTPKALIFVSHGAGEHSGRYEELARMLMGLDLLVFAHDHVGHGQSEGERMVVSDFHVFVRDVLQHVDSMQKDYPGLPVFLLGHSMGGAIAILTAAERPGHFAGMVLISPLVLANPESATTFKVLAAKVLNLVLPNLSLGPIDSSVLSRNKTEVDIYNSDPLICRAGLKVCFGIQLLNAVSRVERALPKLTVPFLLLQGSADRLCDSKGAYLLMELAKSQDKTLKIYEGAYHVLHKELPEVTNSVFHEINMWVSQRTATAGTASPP

[3] = biological target: T3, Acid ceramidase (Homo sapiens) (UniProt Q13510); assay: Inhibition of acid ceramidase in human SH-SY5Y cells using N-lauroyl ceramide as substrate measured after 3 hrs by LC/MS analysis; type: cell-based
T3 sequence (whole entry): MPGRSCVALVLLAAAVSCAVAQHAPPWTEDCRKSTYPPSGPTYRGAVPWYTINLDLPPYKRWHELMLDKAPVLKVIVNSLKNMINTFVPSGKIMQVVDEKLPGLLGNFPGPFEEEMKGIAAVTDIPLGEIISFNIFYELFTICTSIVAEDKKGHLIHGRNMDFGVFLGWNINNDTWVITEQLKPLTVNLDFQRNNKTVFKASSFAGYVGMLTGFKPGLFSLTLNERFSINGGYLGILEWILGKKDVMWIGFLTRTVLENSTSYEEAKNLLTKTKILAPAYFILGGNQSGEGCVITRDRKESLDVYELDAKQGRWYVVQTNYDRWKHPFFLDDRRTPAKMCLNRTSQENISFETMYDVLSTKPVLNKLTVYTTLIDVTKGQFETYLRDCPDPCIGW
Summary of the method: (§1)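 SH-SY5Y neuroblastoma cells exposed 3 h to 1, 2.5, 5 and 10 μM; AC activity by LC/MS-based assay; ceramide species, sphingosine, SM and HexCer (d18:1/16:0) quantified by LC/MS; means ± S.E.M. of at least six determinations, experiment repeated twice.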

[4] = biological target: T3, Acid ceramidase (Homo sapiens); assay: Inhibition of acid ceramidase in human SH-SY5Y cells assessed as increase in intracellular accumulation of Cer (d18:0/16:0) measured after 3 hrs by LC/MS analysis; type: cell-based; summary of the method: as §1
[5] = biological target: T3, Acid ceramidase (Homo sapiens); assay: Inhibition of acid ceramidase in human SH-SY5Y cells assessed as decrease in sphingosine level measured after 3 hrs by LC/MS analysis; type: cell-based; summary of the method: as §1
[6] = biological target: T3, Acid ceramidase (Homo sapiens); assay: Inhibition of acid ceramidase in human SH-SY5Y cells assessed as change in intracellular accumulation of HexCer (d18:1/16:0) up to 10 uM measured after 3 hrs by LC/MS analysis; type: cell-based; summary of the method: as §1
[7] = Toxicity in C57BL/6 mouse assessed as clinical abnormalities at 20 to 120 mg/kg, ip administered for 4 days; type: organism-based; conditions: in vivo, 96 h
[8] = Unbound drug level in brain of C57BL/6J/129SvEV mouse model of Gaucher's disease at 30 mg/kg, ip administered once daily for 14 days measured 1 hr post-last dose; type: ADME, organism-based; conditions: in vivo
Summary of the method: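 4L;C* mice dosed i.p. once daily for 14 days, killed 1 h after last dose (day 14); plasma and brain drug levels measured; unbound concentrations from plasma and brain unbound fractions (mean of two technical replicates); N = 4–8, mixed sexes.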

[9] = Unbound drug level in brain of twitcher mouse model of Krabbe's disease at 90 mg/kg,ip administered once daily for 20 days measured 1 hr post-last dose; type: ADME, organism-based; conditions: in vivo
Summary of the method: (§2)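 Twitcher mice dosed i.p. once daily for 20 days, sacrificed 1 h after last dose (day 20); drug measured in plasma and brain; unbound levels from unbound fractions (mean of two technical replicates); N = 3 males + 3 females per group.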

[10] = Unbound drug level in brain of twitcher mouse model of Krabbe's disease at 30 mg/kg,ip administered once daily for 20 days measured 1 hr post-last dose; type: ADME, organism-based; conditions: in vivo; summary of the method: as §2
[11] = biological target: T4, Acid ceramidase (Homo sapiens, UniProt Q13510); assay: Time-dependent inhibition of human acid ceramidase expressed in HEK293 cells using Rbm14-12 as substrate by fluorescence assay; type: cell-based
T4 sequence (Q13510 whole entry): T3 sequence (whole entry)
Summary of the method: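 hAC-enriched lysates with fluorogenic substrate Rbm 14-12; vehicle 1% DMSO; time-dependent inhibition analysed for ki/KI and ki; two independent experiments, each in two technical replicates.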

[12] = Ratio of unbound drug level in brain of C57BL/6J/129SvEV mouse model of Gaucher's disease at 30 mg/kg, ip administered once daily for 14 days measured 1 hr post-last dose to EC50 for inhibition of acid ceramidase in Krabbe's disease patient-derived primary fibroblasts; type: organism-based; conditions: in vivo
Summary of the method: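 Gaucher-model 4L;C* mice (N = 4–8, mixed sexes) got 30 or 90 mg kg–1 i.p. once daily for 14 days from postnatal day 5 and were sacrificed 1 h after the day-14 dose. Compound levels were measured in plasma and brain, and unbound brain level came from brain fraction unbound (two technical replicates). The reference EC50 was from Krabbe patient primary fibroblasts incubated 2 h across concentrations (two independent experiments, duplicates).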

[13] = Ratio of unbound drug level in brain of twitcher mouse model of Krabbe's disease at 30 mg/kg,ip administered once daily for 20 days measured 1 hr post-last dose to EC50 for inhibition of acid ceramidase in Krabbe's disease patient-derived primary fibroblasts; type: organism-based; conditions: in vivo
Summary of the method: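 Twitcher mice (3 males + 3 females per group) got 30 or 90 mg kg–1 i.p. once daily for 20 days from postnatal day 10 and were sacrificed 1 h after the day-20 dose. Plasma and brain levels were measured, and unbound brain level came from brain fraction unbound (two technical replicates). The EC50 was from Krabbe patient primary fibroblasts exposed 2 h to a concentration series (two independent experiments, duplicates).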

In the case of `CC(C)CNC(=O)n1c(=O)oc2cc(C3CCN(C)CC3)ccc21`, the inhibition [1] is reported as “inactive”, the inhibition [2] is reported as “inactive” and the inhibition [3] is reported as “Dose-dependent effect”. For the same compound, the inhibition [4] was “Dose-dependent effect”, the inhibition [5] was “Dose-dependent effect” and the inhibition [6] was “inactive”. For the same compound, the Activity [7] was “Non-Toxic”, the “Drug uptake(free)” value [8] was 0.77 µM and the “Drug uptake(free)” value [9] was 2.15 µM. For the same compound, the “Drug uptake(free)” value [10] was 0.8 µM, the kinact [11] was 0.15 min⁻¹ and the Ratio [12] was 1.9. The Ratio [13] was 2.
